In brackets after ≈: the same amount, converted by molar mass.
Tests used:
Homo sapiens [1] = species: Homo sapiens; experiment: Selectivity index, ratio of IC50 for human A431 cells harboring wild type EGFR to IC50 for human NCI-H1975 cells harboring EGFR L858R/T790M double mutant
Outline: (§1)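 Cell growth inhibition measured by sulforhodamine B colorimetric assay in H1975 (EGFR L858R/T790M) and A431 (overexpressed wild-type EGFR) cells; IC50 values are means ± SD of at least three independent determinations. Selectivity is taken as the A431:H1975 IC50 ratio.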

Homo sapiens [2] = species: Homo sapiens; experiment: Selectivity ratio of IC50 for recombinant human GST-tagged EGFR (668 to 1210 residues) expressed in baculovirus expression system to IC50 for recombinant human GST-tagged EGFR L858R/T790M double mutant expressed in baculovirus expression system
Outline: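 ELISA-based EGFR tyrosine kinase assay run on wild-type and L858R/T790M enzymes. IC50 values come from at least three independent determinations, reported as means ± SD. Selectivity is the wild-type IC50 divided by the L858R/T790M IC50.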

[3] = target: Epidermal growth factor receptor (Homo sapiens, UniProt P00533, L858R/T790M); experiment: Inhibition of recombinant human GST-tagged EGFR L858R/T790M double mutant expressed in baculovirus expression system using Poly(Glu,Tyr)4:1 as substrate after 1 hr by ELISA
[4] = Aqueous solubility in pH 7.4 PBS buffer by UV-Visible spectrophotometric method; assay type: physicochemical
Outline: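 Solubility determined in 0.1 M PBS, pH 7.4, by UV-visible spectrophotometry.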

A-431 = experiment: Cytotoxicity against human A431 cells harboring wild type EGFR assessed as reduction in cell viability after 72 hrs by SRB assay; assay type: cell-based; conditions: A-431, 72 h; outline: as §1
NCI-H1975 = experiment: Antiproliferative activity against human NCI-H1975 cells harboring EGFR L858R/T790M double mutant after 72 hrs by SRB assay; assay type: functional, cell-based; conditions: NCI-H1975, 72 h; outline: as §1
[5] = target: Epidermal growth factor receptor (Homo sapiens, UniProt P00533); experiment: Inhibition of recombinant human GST-tagged EGFR (668 to 1210 residues) expressed in baculovirus expression system using Poly(Glu,Tyr)4:1 as substrate after 1 hr by ELISA
Sequence of Epidermal growth factor receptor (Homo sapiens, UniProt P00533) (P00533 whole entry, the tested form may be a part): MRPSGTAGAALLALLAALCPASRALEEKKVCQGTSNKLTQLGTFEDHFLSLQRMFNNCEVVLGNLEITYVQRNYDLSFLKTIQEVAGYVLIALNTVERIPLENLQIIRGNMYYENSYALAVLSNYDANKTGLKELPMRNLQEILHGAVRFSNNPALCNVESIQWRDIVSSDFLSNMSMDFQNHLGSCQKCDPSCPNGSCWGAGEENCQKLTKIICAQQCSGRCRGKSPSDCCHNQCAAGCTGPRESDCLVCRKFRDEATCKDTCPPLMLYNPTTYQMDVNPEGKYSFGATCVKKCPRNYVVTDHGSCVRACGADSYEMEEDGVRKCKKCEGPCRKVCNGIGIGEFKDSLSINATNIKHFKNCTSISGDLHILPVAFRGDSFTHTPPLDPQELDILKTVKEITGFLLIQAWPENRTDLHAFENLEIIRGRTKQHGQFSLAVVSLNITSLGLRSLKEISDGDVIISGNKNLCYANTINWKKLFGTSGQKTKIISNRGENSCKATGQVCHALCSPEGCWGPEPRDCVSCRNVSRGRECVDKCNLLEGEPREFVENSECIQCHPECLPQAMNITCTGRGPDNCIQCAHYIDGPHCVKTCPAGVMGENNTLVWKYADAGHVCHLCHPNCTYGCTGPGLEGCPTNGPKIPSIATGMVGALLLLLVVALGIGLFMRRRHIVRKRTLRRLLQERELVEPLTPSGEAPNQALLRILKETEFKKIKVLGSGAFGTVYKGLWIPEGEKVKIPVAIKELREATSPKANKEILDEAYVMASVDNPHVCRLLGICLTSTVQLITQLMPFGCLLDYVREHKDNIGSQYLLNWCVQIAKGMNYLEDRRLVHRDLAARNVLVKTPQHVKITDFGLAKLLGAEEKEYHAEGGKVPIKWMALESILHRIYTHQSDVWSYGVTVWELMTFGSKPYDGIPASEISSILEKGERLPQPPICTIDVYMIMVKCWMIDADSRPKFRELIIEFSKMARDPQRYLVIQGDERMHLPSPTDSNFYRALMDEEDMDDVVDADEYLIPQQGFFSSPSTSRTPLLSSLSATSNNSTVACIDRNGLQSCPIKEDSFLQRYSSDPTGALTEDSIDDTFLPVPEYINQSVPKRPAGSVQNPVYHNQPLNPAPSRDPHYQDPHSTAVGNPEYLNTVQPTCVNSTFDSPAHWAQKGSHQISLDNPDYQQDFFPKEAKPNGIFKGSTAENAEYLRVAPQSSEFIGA

Sequence of Epidermal growth factor receptor (Homo sapiens, UniProt P00533, L858R/T790M) (P00533 25-1210 T790M/L858R limits assumed): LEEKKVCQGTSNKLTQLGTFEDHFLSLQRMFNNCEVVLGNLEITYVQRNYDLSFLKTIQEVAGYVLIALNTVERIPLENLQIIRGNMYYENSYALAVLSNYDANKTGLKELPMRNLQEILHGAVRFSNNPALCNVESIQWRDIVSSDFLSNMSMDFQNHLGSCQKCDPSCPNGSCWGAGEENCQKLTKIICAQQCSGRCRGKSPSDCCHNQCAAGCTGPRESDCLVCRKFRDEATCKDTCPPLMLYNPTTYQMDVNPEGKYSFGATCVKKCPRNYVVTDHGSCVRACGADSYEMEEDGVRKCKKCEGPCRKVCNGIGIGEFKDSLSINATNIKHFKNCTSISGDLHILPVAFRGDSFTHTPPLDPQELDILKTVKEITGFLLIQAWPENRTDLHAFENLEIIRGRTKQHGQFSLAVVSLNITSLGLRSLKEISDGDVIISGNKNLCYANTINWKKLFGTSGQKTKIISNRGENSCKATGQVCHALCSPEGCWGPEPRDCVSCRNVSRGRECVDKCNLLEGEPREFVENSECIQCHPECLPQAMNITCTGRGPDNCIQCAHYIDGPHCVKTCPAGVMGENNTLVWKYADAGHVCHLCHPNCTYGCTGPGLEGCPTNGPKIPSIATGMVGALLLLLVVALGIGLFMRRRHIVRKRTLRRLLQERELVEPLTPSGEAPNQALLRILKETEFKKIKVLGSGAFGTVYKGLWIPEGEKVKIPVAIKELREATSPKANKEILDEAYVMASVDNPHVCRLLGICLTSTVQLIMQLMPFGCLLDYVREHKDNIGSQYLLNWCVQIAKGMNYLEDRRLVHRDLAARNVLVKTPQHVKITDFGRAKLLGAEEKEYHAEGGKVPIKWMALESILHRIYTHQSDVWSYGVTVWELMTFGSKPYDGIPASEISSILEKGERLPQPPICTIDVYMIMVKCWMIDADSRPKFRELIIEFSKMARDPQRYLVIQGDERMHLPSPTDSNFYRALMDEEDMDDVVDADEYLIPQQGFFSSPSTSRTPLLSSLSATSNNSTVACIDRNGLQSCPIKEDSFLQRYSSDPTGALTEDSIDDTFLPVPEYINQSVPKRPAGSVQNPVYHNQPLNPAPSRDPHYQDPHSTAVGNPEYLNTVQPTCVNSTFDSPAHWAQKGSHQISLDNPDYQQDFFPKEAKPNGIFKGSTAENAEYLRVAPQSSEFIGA

C=CC(=O)Nc1cccc(-n2c(=O)n(CCc3ccccc3)c(=O)c3cnc(Nc4ccc(N5CCC(N(C)C)CC5)cc4OC)nc32)c1
Ratio IC50 (Homo sapiens [1]): 11
Ratio IC50 (Homo sapiens [2]): 0.7
IC50 [3]: 0.001 µM
solubility [4]: 99 µg/mL (≈ 150 µM)
IC50 (A-431): 2.04 µM
IC50 (NCI-H1975): 0.189 µM
IC50 [5]: 0.0007 µM

C=CC(=O)Nc1cccc(-n2c(=O)n(C(C)C)c(=O)c3cnc(Nc4ccc(N5CCN(C)CC5)c(OC)c4)nc32)c1
Ratio IC50 (Homo sapiens [1]): 28
Ratio IC50 (Homo sapiens [2]): 18
IC50 [3]: 0.0068 µM
solubility [4]: 309 µg/mL (≈ 541 µM)
IC50 (A-431): 1.05 µM
IC50 (NCI-H1975): 0.037 µM
IC50 [5]: 0.119 µM

C=CC(=O)Nc1cccc(-n2c(=O)n(Cc3ccccc3)c(=O)c3cnc(Nc4ccc(N5CCC(N(C)C)CC5)cc4OC)nc32)c1
Ratio IC50 (Homo sapiens [1]): 12
Ratio IC50 (Homo sapiens [2]): 0.6
IC50 [3]: 0.0019 µM
solubility [4]: 137 µg/mL (≈ 212 µM)
IC50 (A-431): 3.3 µM
IC50 (NCI-H1975): 0.278 µM
IC50 [5]: 0.0012 µM

C=CC(=O)Nc1cccc(Nc2nc(Nc3ccc(N4CCN(C(C)=O)CC4)cc3OC)ncc2C(F)(F)F)c1 [ROCILETINIB]
IC50 (A-431): 0.641 µM
IC50 (NCI-H1975): 0.031 µM

C=CC(=O)Nc1cccc(-n2c(=O)n(C(C)C)c(=O)c3cnc(Nc4ccc(N(C)CCN(C)C)cc4OC)nc32)c1
Ratio IC50 (Homo sapiens [1]): 14
Ratio IC50 (Homo sapiens [2]): 7.6
IC50 [3]: 0.016 µM
solubility [4]: 1050 µg/mL (≈ 1840 µM)
IC50 (A-431): 1.95 µM
IC50 (NCI-H1975): 0.138 µM
IC50 [5]: 0.121 µM

C=CC(=O)Nc1cccc(-n2c(=O)n(C(C)C)c(=O)c3cnc(Nc4ccc(N5CCC(N6CCN(C)CC6)CC5)cc4OC)nc32)c1
Ratio IC50 (Homo sapiens [1]): 9
Ratio IC50 (Homo sapiens [2]): 17
IC50 [3]: 0.014 µM
solubility [4]: 121 µg/mL (≈ 185 µM)
IC50 (A-431): 1.39 µM
IC50 (NCI-H1975): 0.154 µM
IC50 [5]: 0.24 µM

C=CC(=O)Nc1cccc(-n2c(=O)n(CCC)c(=O)c3cnc(Nc4ccc(N5CCC(N(C)C)CC5)cc4OC)nc32)c1
Ratio IC50 (Homo sapiens [1]): 69
Ratio IC50 (Homo sapiens [2]): 33
IC50 [3]: 0.0004 µM
solubility [4]: 184 µg/mL (≈ 307 µM)
IC50 (A-431): 4.13 µM
IC50 (NCI-H1975): 0.06 µM
IC50 [5]: 0.013 µM

C=CC(=O)Nc1cccc(-n2c(=O)n(CC)c(=O)c3cnc(Nc4ccc(N5CCC(N(C)C)CC5)cc4OC)nc32)c1
Ratio IC50 (Homo sapiens [2]): 44
IC50 [3]: 0.0025 µM
solubility [4]: 229 µg/mL (≈ 392 µM)
IC50 (A-431): > 10 µM
IC50 (NCI-H1975): 0.175 µM
IC50 [5]: 0.111 µM

C=CC(=O)Nc1cccc(-n2c(=O)n(C)c(=O)c3cnc(Nc4ccc(N5CCSCC5)cc4OC)nc32)c1
Ratio IC50 (Homo sapiens [1]): 15
Ratio IC50 (Homo sapiens [2]): 3.5
IC50 [3]: 0.091 µM
solubility [4]: 45 µg/mL (≈ 82.5 µM)
IC50 (A-431): 8.37 µM
IC50 (NCI-H1975): 0.573 µM
IC50 [5]: 0.314 µM

C=CC(=O)Nc1cccc(-n2c(=O)n(C)c(=O)c3cnc(Nc4ccc(N5CCC(N(C)C)CC5)cc4OC)nc32)c1
solubility [4]: 531 µg/mL (≈ 931 µM)
IC50 (A-431): 3.89 µM
IC50 (NCI-H1975): 0.23 µM

C=CC(=O)Nc1cccc(-n2c(=O)n(CCCc3ccccc3)c(=O)c3cnc(Nc4ccc(N5CCC(N(C)C)CC5)cc4OC)nc32)c1
Ratio IC50 (Homo sapiens [1]): 4.1
Ratio IC50 (Homo sapiens [2]): 2.7
IC50 [3]: 0.0014 µM
solubility [4]: 104 µg/mL (≈ 154 µM)
IC50 (A-431): 1.46 µM
IC50 (NCI-H1975): 0.358 µM
IC50 [5]: 0.0038 µM

C=CC(=O)Nc1cccc(-n2c(=O)n(C(C)C)c(=O)c3cnc(Nc4ccc(OCCN(C)C)cc4OC)nc32)c1
Ratio IC50 (Homo sapiens [1]): 36
Ratio IC50 (Homo sapiens [2]): 2
IC50 [3]: 0.115 µM
solubility [4]: 647 µg/mL (≈ 1160 µM)
IC50 (A-431): 3.6 µM
IC50 (NCI-H1975): 0.099 µM
IC50 [5]: 0.227 µM

C=CC(=O)Nc1cccc(-n2c(=O)n(C)c(=O)c3cnc(Nc4ccc(N5CCN(C(C)=O)CC5)cc4OC)nc32)c1
Ratio IC50 (Homo sapiens [2]): 3.9
IC50 [3]: 0.046 µM
solubility [4]: < 10 µg/mL
IC50 (A-431): > 10 µM
IC50 (NCI-H1975): > 10 µM
IC50 [5]: 0.18 µM

C=CC(=O)Nc1cccc(-n2c(=O)n(C(C)C)c(=O)c3cnc(Nc4ccc(N5CCC(N(C)C)CC5)cc4OC)nc32)c1
Ratio IC50 (Homo sapiens [2]): 25
IC50 [3]: 0.0008 µM
solubility [4]: 176 µg/mL (≈ 294 µM)
IC50 (A-431): > 10 µM
IC50 (NCI-H1975): 0.05 µM
IC50 [5]: 0.02 µM

C=CC(=O)Nc1cccc(-n2c(=O)n(C)c(=O)c3cnc(Nc4ccc(N5CCOCC5)cc4OC)nc32)c1
Ratio IC50 (Homo sapiens [2]): 4.9
IC50 [3]: 0.07 µM
solubility [4]: 61 µg/mL (≈ 115 µM)
IC50 (A-431): > 10 µM
IC50 (NCI-H1975): > 10 µM
IC50 [5]: 0.341 µM

C=CC(=O)Nc1cccc(-n2c(=O)n(C)c(=O)c3cnc(Nc4ccccc4)nc32)c1
Ratio IC50 (Homo sapiens [2]): 1.2
IC50 [3]: 0.068 µM
solubility [4]: < 10 µg/mL
IC50 (A-431): > 10 µM
IC50 (NCI-H1975): 9.26 µM
IC50 [5]: 0.082 µM

C=CC(=O)Nc1cccc(-n2c(=O)n(C(C)C)c(=O)c3cnc(Nc4ccc(N5CCN(C)CC5)c(C)c4)nc32)c1
Ratio IC50 (Homo sapiens [1]): 40
Ratio IC50 (Homo sapiens [2]): 34
IC50 [3]: 0.001 µM
solubility [4]: 280 µg/mL (≈ 505 µM)
IC50 (A-431): 0.954 µM
IC50 (NCI-H1975): 0.024 µM
IC50 [5]: 0.034 µM
